ChEMBL document CHEMBL1177856, “Synthesis and cytotoxic activity of fluorinated analogues of Goniothalamus lactones. Impact of fluorine on oxidative processes” (Eur J Med Chem, 2010)

How the values were obtained:
[1] = test system: KB; test: Cytotoxicity against human KB cells after 24 hrs; assay type: functional, cell-based
Outline: (§1)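 Cell growth inhibition assay on human cancer lines KB, MCF-7, HT29, HepG2 and A549. IC50 is defined as the concentration that inhibits cell growth by 50%.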

[2] = test system: MCF7; test: Cytotoxicity against human MCF7 cells after 24 hrs; assay type: functional, cell-based; details: MCF7, 24 h; outline: as §1
[3] = test system: HT-29; test: Cytotoxicity against human HT-29 cells after 24 hrs; assay type: functional, cell-based; details: HT-29, 24 h; outline: as §1
[4] = test system: HepG2; test: Cytotoxicity against human HepG2 cells after 24 hrs; assay type: functional, cell-based; details: HepG2, 24 h; outline: as §1
[5] = test system: A549; test: Cytotoxicity against human A549 cells after 24 hrs; assay type: functional, cell-based; details: A549, 24 h; outline: as §1
[6] = test system: KB; test: Cytotoxicity against human KB cells after 24 hrs
[7] = test system: A549; test: Cytotoxicity against human A549 cells after 24 hrs; details: A549, 24 h
[8] = test system: MCF7; test: Cytotoxicity against human MCF7 cells after 24 hrs; details: MCF7, 24 h
[9] = test system: HepG2; test: Cytotoxicity against human HepG2 cells after 24 hrs; details: HepG2, 24 h
[10] = test system: HT-29; test: Cytotoxicity against human HT-29 cells after 24 hrs; details: HT-29, 24 h
[11] = test system: P388; test: Cytotoxicity against mouse P388 cells; assay type: functional, cell-based
[12] = test system: WEHI-164; test: Cytotoxicity against mouse WEHI164 cells; assay type: functional, cell-based
[13] = Cytotoxicity against human Hep3B cells; assay type: functional, cell-based, Hep 3B2
[14] = test system: MDA-MB-231; test: Cytotoxicity against human MDA-MB-231 cells; assay type: functional, cell-based

Row | Compound | IC50 [1] [µM] | IC50 [2] [µM] | IC50 [3] [µM] | IC50 [4] [µM] | IC50 [5] [µM] | IC50 [6] [µM] | IC50 [7] [µM] | IC50 [8] [µM] | IC50 [9] [µM] | IC50 [10] [µM] | IC50 [11] [µM] | IC50 [12] [µM] | IC50 [13] [µM] | IC50 [14] [µM]
1 | O=C1C=C[C@H](O)[C@H]([C@H](O)[C@H](OC(=O)/C=C/C(F)(F)F)c2ccccc2)O1 | 1.4 | 1.6 | 4.5 | 1.8 | 3 | – | – | – | – | – | – | – | – | –
2 | O=C1C=CCC(/C=C/C(F)(F)F)O1 (racemic) | – | – | – | – | – | > 10 | > 10 | > 10 | > 10 | > 10 | – | – | – | –
3 | O=C1C=CCC(/C=C/c2ccccc2)O1 (racemic) | 3 | 3.5 | 10.1 | 2.4 | 9.1 | – | – | – | – | – | 3.8 | 8.5 | 5.4 | 5.4
4 | O=C1C=C[C@H](O)[C@H]([C@H](O)[C@H](OC(=O)/C=C/c2ccccc2)c2ccccc2)O1 [HOWIINOL A] | 0.9 | 1.1 | 2.6 | 1.6 | 1.5 | – | – | – | – | – | – | – | – | –
5 | O=C1C=CC[C@H](/C=C/c2ccccc2)O1 [GONIOTHALAMIN] | – | 4.5 | – | 1.6 | – | – | – | – | – | – | 3.8 | 8.5 | 5.4 | 5.4
